Assay [1] can be described thus: Displacement of racemic [3H]CP-101606 from rat forebrain membrane N-methyl-D-aspartate glutamate receptor 2B.
The species entered for assay [2] is Rattus norvegicus. Put plainly: Compound was tested for neuroprotection against NMDA-Induced toxicity in cultured rat hippocampal neurons. The format is functional.
The target in assay [3] is T1, Glutamate receptor ionotropic, NMDA 2B (Rattus norvegicus, UniProt Q00960). Put plainly: Ability to displace of racemic […] of [3H]CP-101606 binding to N-methyl-D-aspartate glutamate receptor 2B in rat forebrain membranes. The format is cell membranes, Membrane.
Assay [4] can be described thus: Compound was evaluated for blockade of CSD as rats protected/ rats tested after a iv dose of 0.6 mg/kg followed by an infusion of 0.6 mg/kgh; 2/3. The format is functional, organism-based.
A short description of assay [5]: Compound was evaluated for blockade of CSD as rats protected/ rats tested after a iv dose of 2 mg/kg followed by an infusion of 2 mg/kgh; 2/2. The format is functional, organism-based.
Assay [6] can be described thus: Compound was evaluated for blockade of CSD as rats protected/ rats tested after a iv dose of 0.2 mg/kg followed by an infusion of 0.2 mg/kg/h; 0/2. The format is functional, organism-based.
For assay [7], the system named is Rattus norvegicus. Put plainly: Compound was evaluated for blockade of CSD in rats; rat protected /tested(mg/kg iv bolus+mg/kgh iv infusion) = 0/2 (0.2+0.2). The format is functional, organism-based.
Assay [8] concerns Rattus norvegicus. Put plainly: Compound was evaluated for blockade of CSD in rats; rat protected /tested(mg/kg iv bolus+mg/kgh iv infusion) = 2/3 (0.6+0.6). The format is functional, organism-based.
The subject of assay [9] is Rattus norvegicus. Put plainly: Compound was evaluated in vivo for blockade of haloperidol induced catalepsy in rat when administered perorally. The format is functional. To be noted: po. The method in brief:
(§1)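 Rats given haloperidol were scored for catalepsy as remaining perched on an elevated bar. Test drug was given peripherally beforehand. ED50 in mg/kg ± SEM.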

Assay [10] concerns Mus musculus. Put plainly: Compound was evaluated in vivo for blockade of NMDA-stimulated fos induction in mouse when administered intravenously. To be noted: iv. The format is functional.
For assay [11], the target named is T1, Glutamate receptor ionotropic, NMDA 2B. Put plainly: Compound was evaluated for its blocking effect against N-methyl-D-aspartate glutamate receptor 2B. The arrangement: species or system xenopus oocytes.
The test system of assay [12] is Rattus norvegicus. Put plainly: Compound was evaluated in vivo for blockade of haloperidol induced catalepsy in rat when administered subcutaneously. The format is functional. To be noted: sc. The method in brief: as §1
For assay [13], the system named is Rattus norvegicus. Put plainly: Compound was evaluated in vivo for blockade of haloperidol induced catalepsy in rat when administered perorally. To be noted: po. The format is functional. The method in brief: as §1
Assay [14] has as its system Mus musculus. Put plainly: Compound was evaluated in vivo for blockade of NMDA-stimulated fos induction in mouse. The format is functional.
For assay [15], the species on record is Rattus norvegicus. Put plainly: Compound was tested for neuroprotection against NMDA-Induced toxicity in cultured hippocampal neurons. The format is functional. In a few lines: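 Neuron loss was induced by NMDA or glutamate in primary rat hippocampal neuron cultures, and inhibition of that loss was measured.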

A word on the IC50: it is the concentration at which inhibition is half-maximal. What is called ED50 is the midpoint of the dose-response relation. A higher ED50 goes with a need for a large dose.

Active and inactive are the calls of the source. The calls are words filed in the database; no cut-off is given here.

T1 sequence (Q00960 whole entry, the tested form may be a part): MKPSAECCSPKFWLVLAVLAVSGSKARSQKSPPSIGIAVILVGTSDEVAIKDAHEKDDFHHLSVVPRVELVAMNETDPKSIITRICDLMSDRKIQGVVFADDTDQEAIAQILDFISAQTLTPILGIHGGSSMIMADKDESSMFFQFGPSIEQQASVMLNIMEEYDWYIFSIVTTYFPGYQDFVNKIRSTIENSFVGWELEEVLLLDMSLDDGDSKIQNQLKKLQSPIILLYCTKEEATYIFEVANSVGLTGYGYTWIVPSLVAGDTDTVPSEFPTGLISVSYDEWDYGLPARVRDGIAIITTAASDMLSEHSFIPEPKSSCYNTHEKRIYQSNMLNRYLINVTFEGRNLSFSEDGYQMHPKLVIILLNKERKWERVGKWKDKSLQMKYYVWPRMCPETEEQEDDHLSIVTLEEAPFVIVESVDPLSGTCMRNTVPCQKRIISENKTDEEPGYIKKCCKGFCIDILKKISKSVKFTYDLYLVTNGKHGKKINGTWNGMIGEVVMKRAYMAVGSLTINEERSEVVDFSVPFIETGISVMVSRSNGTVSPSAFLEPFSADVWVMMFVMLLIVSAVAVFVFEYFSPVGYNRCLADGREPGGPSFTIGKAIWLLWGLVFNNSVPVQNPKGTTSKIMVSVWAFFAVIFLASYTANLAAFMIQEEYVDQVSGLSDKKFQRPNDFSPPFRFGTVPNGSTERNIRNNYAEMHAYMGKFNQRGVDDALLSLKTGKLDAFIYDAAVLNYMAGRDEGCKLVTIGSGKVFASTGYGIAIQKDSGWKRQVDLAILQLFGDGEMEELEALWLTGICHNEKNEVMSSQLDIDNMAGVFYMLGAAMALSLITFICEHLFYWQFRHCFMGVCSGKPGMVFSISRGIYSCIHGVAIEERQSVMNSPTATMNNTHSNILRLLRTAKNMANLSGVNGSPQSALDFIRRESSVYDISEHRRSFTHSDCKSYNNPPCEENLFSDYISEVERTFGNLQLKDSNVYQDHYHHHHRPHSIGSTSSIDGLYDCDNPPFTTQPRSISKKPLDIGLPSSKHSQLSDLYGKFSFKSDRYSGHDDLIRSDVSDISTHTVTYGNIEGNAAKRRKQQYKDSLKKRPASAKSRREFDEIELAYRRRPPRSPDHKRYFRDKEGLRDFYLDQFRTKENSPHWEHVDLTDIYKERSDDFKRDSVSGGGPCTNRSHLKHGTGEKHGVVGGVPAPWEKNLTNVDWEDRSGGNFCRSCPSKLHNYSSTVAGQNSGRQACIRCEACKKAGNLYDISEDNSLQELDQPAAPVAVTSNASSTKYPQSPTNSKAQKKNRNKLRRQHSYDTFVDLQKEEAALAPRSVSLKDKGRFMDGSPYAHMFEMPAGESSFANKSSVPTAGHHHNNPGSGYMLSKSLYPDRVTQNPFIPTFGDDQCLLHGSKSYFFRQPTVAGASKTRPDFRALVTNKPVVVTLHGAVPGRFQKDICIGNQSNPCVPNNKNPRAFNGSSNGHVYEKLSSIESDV

Take `CO[C@H]1c2ccc(O)cc2OC[C@H]1N1CCC(O)(c2ccc(F)cc2)CC1`: the half-maximal inhibitory concentration (IC50) in assay [1] is above 0.3 µM.
With `Oc1ccc2c(c1)OC1C[C@]1(N1CCC(O)(c3ccc(F)cc3)CC1)[C@H]2O` (stereo not given in full), in the assay listed under Rattus norvegicus [2] (Rattus norvegicus), the IC50 worked out at 1 µM.
Turning to `Oc1ccc2c(c1)OC[C@@H](N1CCC(O)(c3ccc(F)cc3)CC1)C2`, the IC50 in assay [3] is 0.3 µM.
For the molecule `Oc1ccc2c(c1)OC[C@@H](N1CCC(O)(Cc3ccccc3)CC1)[C@H]2O`, the IC50 in the assay filed under Rattus norvegicus [2] (Rattus norvegicus) amounted to 0.533 µM.
Regarding `Oc1ccc2c(c1)OC[C@@H](N1CCC(O)(c3ccc(F)cc3)CC1)[C@H]2O` (stereo in doubt; 12a) [listing 1 of 2 here], the Ratio entry in assay [4] is “Partially active”. Moreover, the Ratio entry in assay [5] was “Active”. The Ratio entry in assay [6] is “inactive”. For the same molecule, in the assay on Rattus norvegicus [7], the Blockade effect result is “inactive”. For the same molecule, in the assay on Rattus norvegicus [8], the Blockade effect entry is “Partially active”.
Consider `COc1ccc2c(c1)OC[C@@H](N1CCC(O)(c3ccc(F)cc3)CC1)[C@H]2O`, for which the IC50 in [1] was above 0.3 µM.
In the case of `Oc1ccc2c(c1)OC[C@@H](N1CCC(c3ccccc3)CC1)[C@H]2O`, the IC50 in the assay filed under Rattus norvegicus [2] (Rattus norvegicus) turned out to be 0.025 µM.
In the assay filed under Rattus norvegicus [2] (Rattus norvegicus), `Oc1ccc2c(c1)OC[C@@H](N1CCC(O)(c3ccccc3)CC1)[C@@H]2O` gave a half-maximal inhibitory concentration (IC50) of 0.383 µM.
On to `Oc1ccc2c(c1)OC[C@@H](N1CCC(O)(c3ccc(F)cc3)CC1)[C@H]2O` (stereo in doubt; 12a) [listing 2 of 2 here], for which the median effective dose (ED50) came to 1.2 mg/kg with Rattus norvegicus [9], 4 mg/kg with Mus musculus [10] and 0.3 mg/kg in the assay with Rattus norvegicus [12]. The results for the IC50 (in [11]; in the assay filed under Rattus norvegicus [2]; in assay [1]) were 0.206 µM, 0.004 µM and 0.018 µM, respectively.
As to `Oc1ccc2c(c1)OC[C@@H](N1CCC(O)(CCc3ccccc3)CC1)[C@H]2O`, in the assay filed under Rattus norvegicus [2] (Rattus norvegicus), it took 0.02 µM to reach half-maximal inhibition (IC50).
For `Oc1ccc2c(c1)OC[C@@H](N1CCC(O)(c3ccc(F)cc3)CC1)[C@H]2O` (stereo in doubt; 10a), the results for the IC50 (in the assay listed under Rattus norvegicus [2] (Rattus norvegicus); in assay [1]) were 0.005 µM and 0.028 µM, respectively.
Molecule `Oc1ccc2c(c1)OC[C@@H](N1CCC(O)(c3ccc(C(F)(F)F)cc3)CC1)[C@H]2O` had a half-inhibitory concentration (IC50) in assay [1] of 0.02 µM.
For the molecule `Oc1cc2c(cc1F)[C@H](O)[C@H](N1CCC(O)(c3ccc(F)cc3)CC1)CO2`, the concentration for half-maximal inhibition (IC50) in the assay listed under Rattus norvegicus [2] (Rattus norvegicus) is 0.023 µM; in [1], 0.017 µM.
As for `Oc1ccc2c(c1)OC[C@H](N1CCC(O)(c3ccc(F)cc3)CC1)[C@@H]2O`, the figures for the ED50 in the assay with Rattus norvegicus [13] and in the assay on Rattus norvegicus [12] were 6.8 mg/kg and 1.1 mg/kg, respectively. The half-maximal inhibitory concentration (IC50) amounted to 0.011 µM in the assay filed under Rattus norvegicus [2] (Rattus norvegicus) and 0.035 µM in assay [1].
With `C[C@@H]([C@@H](O)c1ccc(O)cc1)N1CCC(O)(c2ccccc2)CC1` [TRAXOPRODIL], the ED50 in the assay on Mus musculus [14] amounted to 1 mg/kg; in the assay on Rattus norvegicus [12] it was 0.4 mg/kg. The 50% inhibitory concentration (IC50) in assay [1] stood at 0.027 µM; in the assay filed under Rattus norvegicus [15] it was 0.011 µM.
`Oc1ccc2c(c1)OC[C@H](N1CCC(O)(c3ccccc3)CC1)[C@@H]2O`: the IC50 in the assay filed under Rattus norvegicus [2] (Rattus norvegicus) was found to be 0.108 µM; in assay [1] it was 0.107 µM.
On to `Oc1ccc2c(c1)OC[C@@H](N1CCC(O)(c3ccccc3)CC1)[C@H]2O` (stereo in doubt; 3a), for which the IC50 came out at 0.129 µM in the assay filed under Rattus norvegicus [2] and 0.054 µM in assay [1].
The corresponding values for `Oc1ccc2c(c1)OC[C@@H](N1CCC(O)(c3ccccc3)CC1)[C@H]2O` (stereo in doubt; 5a) are 0.009 µM and 0.031 µM.
For `Oc1ccc2c(c1)OC[C@@H](N1CCC(Cc3ccccc3)CC1)[C@H]2O`, the figures for the 50% inhibitory concentration (IC50) (in the assay listed under Rattus norvegicus [2] (Rattus norvegicus); in [1]) were 0.16 µM and 0.13 µM, respectively.

Source of the values: ChEMBL document CHEMBL1131319, “(3R,4S)-3-[4-(4-fluorophenyl)-4-hydroxypiperidin-1-yl]chroman-4,7-diol: a conformationally restricted analogue of the NR2B subtype-selective NMDA antagonist (1S,2S)-1-(4-hydroxyphenyl)-2-(4-hydroxy-4-phenylpiperidino)- 1-propanol” (J Med Chem, 1998).
